Assay results taken from ChEMBL document CHEMBL1133862, “Synthesis and binding affinities of 2 beta-(3-iodoallyloxycarbonyl)-3 beta-(4-substituted-aryl)tropane analogues as ligands for the dopamine transporter studies” (Bioorg Med Chem Lett, 2001).

Key:
[1] = biological target: Sodium-dependent dopamine transporter (Rattus norvegicus, UniProt P23977); test: Inhibition of [3H]WIN-35428 binding to Dopamine transporter in rat striatal synaptic membranes; format: cell membranes, Membrane
[2] = biological target: Sodium-dependent dopamine transporter (Rattus norvegicus) (UniProt P23977); test: Ratio of binding affinity of E isomer to that ofZ isomer towards the dopamine transporter expressed as IC50(E)/IC50(Z)
In short: (§1)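 Ratio of IC50 values for the E and Z isomers bearing the same para substituent on the 3β-phenyl ring. Both IC50s come from rat striatal membrane competition binding against 3 nM [3H]WIN 35,428, with 13 concentrations from 10^-12 to 10^-4 M and (−)-cocaine defining nonspecific binding.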

[3] = biological target: Sodium-dependent dopamine transporter (Rattus norvegicus) (UniProt P23977); test: Ratio of binding affinity of E isomer to that of Z isomer towards the dopamine transporter expressed as IC50(E)/IC50(Z); in short: as §1

Sequence of Sodium-dependent dopamine transporter (Rattus norvegicus) (P23977 whole entry): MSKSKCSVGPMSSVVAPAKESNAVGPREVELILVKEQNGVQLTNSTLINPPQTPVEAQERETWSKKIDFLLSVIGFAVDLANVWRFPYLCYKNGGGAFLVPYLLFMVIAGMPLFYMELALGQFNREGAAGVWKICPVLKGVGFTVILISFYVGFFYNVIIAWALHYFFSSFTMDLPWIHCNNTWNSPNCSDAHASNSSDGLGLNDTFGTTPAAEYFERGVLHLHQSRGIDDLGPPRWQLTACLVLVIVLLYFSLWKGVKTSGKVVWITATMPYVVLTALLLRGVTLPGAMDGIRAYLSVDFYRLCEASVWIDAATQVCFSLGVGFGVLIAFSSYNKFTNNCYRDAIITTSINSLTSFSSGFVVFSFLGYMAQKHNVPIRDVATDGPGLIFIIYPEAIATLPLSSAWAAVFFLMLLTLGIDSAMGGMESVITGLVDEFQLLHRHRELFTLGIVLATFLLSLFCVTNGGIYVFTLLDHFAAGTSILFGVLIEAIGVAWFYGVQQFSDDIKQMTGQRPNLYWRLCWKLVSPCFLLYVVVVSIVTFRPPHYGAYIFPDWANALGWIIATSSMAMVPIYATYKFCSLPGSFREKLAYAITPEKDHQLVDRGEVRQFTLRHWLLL
Sequence of Sodium-dependent dopamine transporter (P23977 whole entry): as above

Cc1ccc(C2CC3CCC(C2C(=O)OC/C=C\I)N3C)cc1 (stereo not drawn)
IC50 [1]: 39.2 nM | Ratio [2]: 4.84

CN1C2CCC1C(C(=O)OC/C=C/I)C(c1ccccc1)C2 (stereo not drawn)
IC50 [1]: 876 nM

CN1C2CCC1C(C(=O)OC/C=C/I)C(c1ccc(Cl)cc1)C2 (stereo not drawn)
IC50 [1]: 46.6 nM

Cc1ccc(C2CC3CCC(C2C(=O)OC/C=C/I)N3C)cc1 (stereo not drawn)
IC50 [1]: 190 nM

CN1C2CCC1C(C(=O)OC/C=C\I)C(c1ccc(F)cc1)C2 (stereo not drawn)
IC50 [1]: 356 nM | Ratio [2]: 1.59

CN1C2CCC1C(C(=O)OC/C=C/I)C(c1ccc(F)cc1)C2 (stereo not drawn)
IC50 [1]: 567 nM

COC(=O)C1C(c2ccc(Cl)cc2)CC2CCC1N2C/C=C/I (stereo not drawn)
IC50 [1]: 6.1 nM

CN1C2CCC1C(C(=O)OC/C=C\I)C(c1ccc(Cl)cc1)C2 (stereo not drawn)
IC50 [1]: 24.9 nM | Ratio [2]: 1.87

CN1C2CCC1C(C(=O)OC/C=C\I)C(c1ccccc1)C2 (stereo not drawn)
Ratio [3]: 2.84 | IC50 [1]: 308 nM
